Measurements from different studies.
Lines come from different studies, so protocols differ.
CDK8 with cyclin C: Cyclin-dependent kinase 8, with cyclin C (CDK8, Homo sapiens, UniProt P49336)
CDK8: Cyclin-dependent kinase 8 (CDK8, Homo sapiens, UniProt P49336)

SMILES | target | test | conditions | endpoint | result
O=C(Nc1cnn(-c2csc(C(=O)NC3COC3)c2)c1)Nc1c(F)cccc1Cl | CDK8 with cyclin C | enzyme activity, inhibitor | 5 µM | remaining activity | 99%
Cn1c2c(c3ccc(Cl)c(Cl)c31)C(C#N)C1(CCCCC1)NC2=O (racemic) | CDK8 | thermal stability, DSF | 10 µM | ΔTm | 0.4 °C
CC(C)CC(=O)N1CCc2nc(-c3ccc(Br)cc3)nc(N(C)Cc3ccccc3)c2C1 | CDK8 | cell-free assay, competition with immobilised ligand | 0.1 µM | remaining binding | 82%
COc1ccnn2ncc(-c3ccnc(N(C)C)n3)c12 | CDK8 | binding | 1 µM | remaining binding | 100%
CCC(=O)N[C@H]1CC[C@@H](C(=O)N(C)c2ccc(-c3nc4ccccc4o3)cc2)C1 | CDK8 | cell-free assay, competition with immobilised ligand | 1 µM | remaining binding | 100%
CCN1CCC2(CC1)NC(=O)c1c(c3ccc(Cl)c(Cl)c3n1C)C2C#N (racemic) | CDK8 | thermal stability, DSF | 10 µM | ΔTm | 1.2 °C
CC(C)(C)c1nc(-c2cccc(NS(=O)(=O)c3c(F)cccc3F)c2F)c(-c2ccnc(N)n2)s1 | CDK8 with cyclin C | enzyme activity, inhibitor, radiometric | 1 µM | remaining activity | 109%
CN1CCC2(CC1)NC(=O)c1c(c3ccc(Cl)c(Cl)c3n1C)C2C#N (racemic) | CDK8 | thermal stability, DSF | 10 µM | ΔTm | 1.8 °C
O=C(O)[C@H]1[C@H](Cn2nnc3ccccc3c2=O)CC[C@@H]1C(=O)c1ccc(OCCC2CCOCC2)cc1 | CDK8 | cell-free assay, competition with immobilised ligand | 1 µM | remaining binding | 100%
Cc1sc(C(=O)NC2COC2)cc1-n1cc(NC(=O)Nc2c(F)cccc2Cl)cn1 | CDK8 with cyclin C | enzyme activity, inhibitor | 10 µM | remaining activity | 92.7%
CN1CCN(C(=O)c2ccc3cc(CCNc4ccnc5ccc(C#N)cc45)ccc3c2)CC1 | CDK8 with cyclin C | binding, TR-FRET | – | kon | 878000 M⁻¹ s⁻¹
CS(=O)(=O)N1CCCC(NC(=O)[C@H](CCC2CCCCC2)NC(=O)c2ccc(CNC(=O)c3cnc4ccccn34)cc2)C1 (some centres unmarked) | CDK8 | cell-free assay, competition with immobilised ligand | 0.1 µM | remaining binding | 42%
Nc1ncnc2occ(-c3ccc(NC(=O)Nc4cc(C(F)(F)F)ccc4F)cc3)c12 | CDK8 | cell-free assay, inhibitor | 20 µM | remaining signal | 2%
Cn1c2c(Cl)c(Cl)ccc2c2cn[nH]c(=O)c21 | CDK8 | thermal stability, DSF | 10 µM | ΔTm | 1 °C
